Like-named read-outs stand apart in the source and are kept apart here.
Legend:
[1] = tested on: L858R/T790M/L718Q EGFR Ba/F3 cells; assay: Ba/F3 cell proliferation assay, L858R/T790M/L718Q EGFR; format: cell-based, murine
[2] = target: EGFR L858R/T790M (Homo sapiens, UniProt P00533, L858R/T790M); assay: HTRF kinase assay of purified EGFR L858R/T790M; format: biochemical; details: for IC50: read-out: IC50 against EGFR L858R/T790M, HTRF assay, purified enzyme
[3] = tested on: L858R/T790M/C797S EGFR Ba/F3 cells; assay: Ba/F3 cell proliferation assay, L858R/T790M/C797S EGFR; format: cell-based, murine
[4] = target: L858R/T790M EGFR (Homo sapiens, UniProt P00533, L858R/T790M); assay: Western blot of total EGFR protein in L858R/T790M Ba/F3 cells; format: cell-based, murine; details: L858R/T790M Ba/F3, 24 hours, 0.1 μM DDC-01-163; 10 μM pomalidomide, 1 μM JBJ-07-149 or increasing MLN4924
[5] = target: wildtype EGFR (Homo sapiens, UniProt P00533); assay: Western blot of total EGFR protein in wildtype EGFR Ba/F3 cells; format: cell-based, murine; details: increasing concentrations, 6, 24 and 48 hours
Procedure, shortened: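 Wildtype EGFR Ba/F3 cells exposed to rising test-compound concentrations for 6, 24 and 48 h, then lysed and immunoblotted for total EGFR with tubulin as loading control. Band densitometry was normalised to tubulin and expressed as percent EGFR remaining relative to DMSO control. The same treatment was run in parallel on L858R/T790M Ba/F3 cells.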

[6] = target: CRBN (Homo sapiens, UniProt Q96SW2); assay: Cellular CRBN engagement assay; format: cell-based; details: restoration of BRD4BD2-GFP signal, Figure 2B
Chain of CRBN (Q96SW2 whole entry, species assumed): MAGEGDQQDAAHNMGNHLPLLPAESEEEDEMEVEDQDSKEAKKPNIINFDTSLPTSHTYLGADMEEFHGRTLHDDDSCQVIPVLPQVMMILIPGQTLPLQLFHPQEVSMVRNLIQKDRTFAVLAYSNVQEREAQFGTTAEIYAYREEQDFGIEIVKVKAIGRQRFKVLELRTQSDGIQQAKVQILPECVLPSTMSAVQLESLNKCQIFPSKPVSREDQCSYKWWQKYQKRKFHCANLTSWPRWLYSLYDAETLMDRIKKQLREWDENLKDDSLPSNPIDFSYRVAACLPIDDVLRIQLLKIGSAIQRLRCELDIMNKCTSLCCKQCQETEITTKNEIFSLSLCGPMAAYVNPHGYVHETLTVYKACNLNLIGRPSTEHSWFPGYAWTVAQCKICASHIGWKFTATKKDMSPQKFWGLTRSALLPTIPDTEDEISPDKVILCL

SMILES | IC50 [2] | effect on EGFR degradation by DDC-01-163 (competition / rescue) [4] | effect on EGFR protein levels in wildtype Ba/F3 cells [5] | also measured
O=C(Nc1nccs1)C(c1ccccc1)N1Cc2ccc(-c3ccc(N4CCNCC4)nc3)cc2C1=O (stereo not drawn) [JBJ-07-149] | 1.1 nM | prevented EGFR degradation | – | sensitivity of LT/L718Q EGFR Ba/F3 cells in cell proliferation assay ([1]; L858R/T790M/L718Q EGFR Ba/F3 cells): resistant; sensitivity of LT/C797S EGFR Ba/F3 cells in cell proliferation assay ([3]; L858R/T790M/C797S EGFR Ba/F3 cells): resistant
NS(=O)(=O)OC[C@@H]1C[C@@H](n2ccc3c(N[C@H]4CCc5ccccc54)ncnc32)C[C@@H]1O [MLN4924] | – | rescue EGFR degradation | – | –
C=CC(=O)Nc1cc(Nc2nccc(-c3cn(C)c4ccccc34)n2)c(OC)cc1N(C)CCN(C)C [osimertinib, reference compound] | – | – | – | sensitivity of LT/L718Q EGFR Ba/F3 cells in cell proliferation assay [1]: resistant; sensitivity of LT/C797S EGFR Ba/F3 cells in cell proliferation assay [3]: resistant
Nc1cccc2c1C(=O)N(C1CCC(=O)NC1=O)C2=O (stereo not drawn) [pomalidomide] | – | prevented EGFR degradation | – | –

Further lines, with some results ahead:

IC50 [2] | effect on EGFR degradation by DDC-01-163 (competition / rescue) [4] | effect on EGFR protein levels in wildtype Ba/F3 cells [5] | SMILES | also measured
390 nM | – | did not affect protein levels | O=C1CCC(N2C(=O)c3cccc(NCCOCCOCCOCCN4CCN(c5ccc(-c6ccc7c(c6)C(=O)N(C(C(=O)Nc6nccs6)c6cc(F)ccc6F)C7)cc5)CC4)c3C2=O)C(=O)N1 (stereo not drawn) [JBJ-07-200] | cellular CRBN engagement [6]: more potent CRBN engagement than JBJ-07-038; reduction of biochemical activity compared to DDC-01-163 ([2]; ratio of IC50 values): 9 fold; reduction of biochemical activity compared to JBJ-07-038 ([2]; ratio of IC50 values): 21 fold
19 nM | – | did not affect protein levels | O=C1CCC(N2C(=O)c3cccc(NCCOCCOCCOCCN4CCN(c5ccc(-c6ccc7c(c6)C(=O)N(C(C(=O)Nc6nccs6)c6cc(F)ccc6O)C7)cc5)CC4)c3C2=O)C(=O)N1 (stereo not drawn) [JBJ-07-038] | –

From article PMC7686272 (Angewandte Chemie (International ed. in English), 2020)
